# MrgX1 agonist: agonists of human MrgX1 receptor. 310,000 tested, 0.44% active. B-score at 10 µM. Q96LB2. MrgX1-HEK293 cells, Fluo-4 calcium fluorescence, agonist mode; active compounds read high;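 active means calcium response B-score plate-corrected fluorescence ratio at least 3 library SD, with starting fluorescence B-score inside 5 SD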
# Target sequence (Q96LB2 whole entry, looked up): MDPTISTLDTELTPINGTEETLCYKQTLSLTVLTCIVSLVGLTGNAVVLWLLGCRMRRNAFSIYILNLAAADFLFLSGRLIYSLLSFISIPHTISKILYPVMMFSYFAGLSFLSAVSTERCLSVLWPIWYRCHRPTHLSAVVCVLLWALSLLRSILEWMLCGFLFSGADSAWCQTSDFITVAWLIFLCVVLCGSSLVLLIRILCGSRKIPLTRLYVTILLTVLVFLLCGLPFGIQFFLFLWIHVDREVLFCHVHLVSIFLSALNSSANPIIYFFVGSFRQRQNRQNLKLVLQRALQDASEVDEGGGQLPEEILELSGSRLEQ
#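 Assay system: MrgX1-expressing HEK293 cells / Amount: fifteen thousand cells per well / Doses: test compound in the initial addition of three / Timing: cells plated overnight, dye loaded 0.5 h 37 °C, 0.5 h room temperature / Technique: kinetic calcium dye fluorescence, Fluo-4 NW / Control set: positive and negative controls per plate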
# RGS4 act: potentiators or activators of RGS4; HEK293 M3R/inducible RGS4, carbachol calcium flux Fluo4; active compounds read low; B-score at 10 µM; 310,000 tested, 0.92% active; AID 463111;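 active means B-score of the integrated calcium signal more than 4 SD below the library mean, with starting fluorescence not abnormally high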;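 further: negative B-score means reduced calcium response which marks RGS4 activation or potentiation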
#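 Assay system: HEK293 FlpIn-TREx cells, stable M3R, doxycycline-inducible RGS4 / Probe or stimulus: carbachol, ECmax concentration / Times: overnight RGS4 induction, 30 min dye load 37 °C, 20 min compound RT / Signal: kinetic calcium fluorescence imaging with Fluo4-AM dye, 2 µM / Measure: Agonist-evoked peak-minus-minimum fluorescence over baseline, integrated ratio, B score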
# MrgX1 allo act: allosterically activates human MrgX1 receptor signaling; MrgX1-HEK293, Fluo-4 calcium flux, FDSS; active compounds read high; Q96LB2; B-score at 10 µM; 310,000 tested, 0.63% active;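 active means plate-corrected calcium response at least 3 library SD above typical, normal starting fluorescence, not activating the receptor alone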;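 further: compound read alongside a low EC10 to EC30 dose of BAM8-22 agonist; peak minus trough fluorescence over baseline measured at the second addition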
# RGS4 block: human RGS4 inhibition; AID 463165; HEK293 M3R/RGS4 inducible, Fluo-4 calcium flux; active compounds read high; triggered by carbachol at its EC20; 310,000 tested, 0.45% active; B-score at 10 µM; P49798;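 active means B-score, a plate-corrected calcium signal, over three deviations above library mean, with baseline fluorescence within five deviations of library mean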;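 further: RGS4 expression induced by doxycycline in cells with stable M3 receptor; B-score is computed from the integrated fluorescence ratio over baseline after carbachol; higher B-score means a larger calcium signal and so more RGS4 inhibition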
# Target sequence (P49798 whole entry, looked up): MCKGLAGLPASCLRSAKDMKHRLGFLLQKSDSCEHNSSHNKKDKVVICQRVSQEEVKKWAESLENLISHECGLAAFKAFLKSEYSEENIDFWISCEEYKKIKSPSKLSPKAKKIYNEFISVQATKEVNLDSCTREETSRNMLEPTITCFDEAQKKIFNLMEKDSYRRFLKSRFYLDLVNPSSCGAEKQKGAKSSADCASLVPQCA
# MrgX1 antagonist: blocks BAM8-22 activation of human MrgX1 receptor. Q96LB2. MRGX1-HEK293 calcium flux, Fluo-4, BAM8-22 antagonism; active compounds read low. B-score at 10 µM. 310,000 tested, 1.3% active;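 active means calcium-response B-score plate-corrected more than 3 library SD below zero, starting fluorescence within 5 deviations, no agonist response on first addition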;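 further: peak minus trough fluorescence over baseline after final BAM8-22 challenge near maximal dose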
# Starred values were filed as active, the others as inactive; i = inactive; . = no result shown. Only some compounds are listed: those with a hit (about 3.5% of all), similar ones and a draw of the others.
SMILES,MrgX1 agonist,RGS4 act,MrgX1 allo act,RGS4 block,MrgX1 antagonist
Cc1cccc(NC(=O)CCCn2cc([N+](=O)[O-])cn2)n1,i,i,i,i,i
COc1cc(C=O)ccc1OCCOCCOc1ccc(Cl)cc1,i,i,i,i,i
O=C(Cc1c(F)c(F)c(F)c(F)c1F)Nc1nc(-c2ccccc2)cs1,i,-7.1*,i,i,i
COC(=O)Cn1cc([N+](=O)[O-])nc1C,i,i,i,i,i
CCOC(=O)C1CCN(C(=O)C2COc3ccccc3O2)CC1 (stereo not drawn),i,i,i,i,i
O=C(Nc1cccc(C(F)(F)F)c1)N1CCC(c2nc(-c3ccc(F)cc3)no2)CC1,i,-9.3*,i,i,i
Cc1nn(-c2ccccc2)c(C)c1/C=N/NC(=O)c1cccs1,i,i,i,i,-7.1*
Cc1cc(C)c2nc(N3CCC(C(=O)NCCCN4CCCC4=O)CC3)sc2c1,i,i,i,i,i
O=[N+]([O-])c1ccc(N/N=C/c2sc(N3CCOCC3)nc2-c2ccccc2)c(S(=O)(=O)Nc2ccc(Cl)cc2)c1,.,-7.5*,.,i,.
O=C(CN1C(=O)NC2(CCOc3ccccc32)C1=O)c1ccc[nH]1 (stereo not drawn),i,i,i,i,i
COc1ccc(N2CCN(c3nc4ccc(C)cn4c(=O)c3C=O)CC2)cc1,i,i,i,i,i
N#CC(=C=[N-])C1=C(C#N)C(c2ccccc2F)C([n+]2ccccc2)C(O)(C2CC2)N1 (stereo not drawn),48*,i,i,i,i
O=c1ccc2cc3c4c(c2o1)CCCN4CCC3,i,-7.4*,i,i,i
COc1c(CC=C(C)C)cc(C2CC(=O)c3c(O)cc(O)cc3O2)cc1CC=C(C)C (stereo not drawn),i,-8.3*,i,i,i
CC(=O)Nc1cccc(NC(=O)c2cc(-c3cccnc3)nc3ccc(Br)cc23)c1,i,i,i,i,i
O=C(NN=C1CCCC1)C1COc2ccccc2O1 (stereo not drawn),i,i,i,i,i
COc1ccc(NC(=O)COC(=O)c2ccc(OCc3ccccc3Cl)c(OC)c2)c(OC)c1,i,i,i,i,-6*
Cc1ccc(S(=O)(=O)NCC(C)NC(=O)CN2CCOCC2)cc1 (stereo not drawn),i,i,i,i,i
CCC(Sc1ccc(C(=O)O)cc1)C(=O)O (stereo not drawn),i,i,i,i,i
O=C(c1ccc(-n2cncn2)c([N+](=O)[O-])c1)N1CCN(S(=O)(=O)c2ccc(F)c(F)c2)CC1,i,i,i,i,i
COc1ccc(OCc2cc(C(=O)NCCN3CCCc4ccccc43)no2)c(Cl)c1,i,-7.5*,i,i,i
CC1CCN(C(=O)CCC(=O)Nc2nnc(C(F)(F)F)s2)CC1,i,i,i,i,i
Cc1oc2c(cc(NS(=O)(=O)c3ccc(C(C)C)cc3)c3ccccc32)c1C(=O)O,i,-8.6*,i,i,i
O=C(CN1C(=O)c2ccc([N+](=O)[O-])cc2C1=O)Nc1ccccc1N1CCCC1,i,i,i,i,i
OC(c1ccccn1)C1CCN(Cc2nc(C(c3ccccc3)c3ccccc3)no2)CC1 (stereo not drawn),i,i,i,i,i
SMILES,MrgX1 agonist,RGS4 act,MrgX1 allo act,RGS4 block,MrgX1 antagonist
Cc1ccsc1/C=C1/C(=O)NN(c2ccccc2)C1=O,33*,i,i,i,i
CC(C)=CCOc1ccc([C@@H]2COc3c(ccc4c3C=CC(C)(C)O4)C2)c(O)c1,i,-9.4*,i,i,i
O=C(O)CC1(CC(=O)Nc2ccc(F)c(Cl)c2)CCCCC1,i,i,i,i,i
Cc1cc(/C=C2\C(=N)N3N=C(C(C)C)SC3=NC2=O)c(C)n1Cc1ccccc1,i,i,16*,i,i
COC(=O)c1cc2c(=O)c3ccccc3oc2nc1/C=C/N(C)C,68*,i,i,i,i
CCOc1ccc(CCNC(=O)CSC(=S)N2CCCC2)cc1OCC,i,i,i,i,i
CCOc1ccccc1NC(=S)NC(=O)CCCOc1ccc(Cl)cc1Cl,i,-7.3*,i,i,i
O=C(CCN1CCN2CCCC2C1)N1c2ccccc2Sc2ccc(Cl)cc21 (stereo not drawn),i,i,i,i,i
Cc1oc(-c2ccccc2Cl)nc1CS(=O)(=O)CC(=O)NC1CCCC1,i,i,i,i,i
CCOC(=O)C1CCN(c2cc3c(cc2NC(=O)c2ccccc2OCC)n(C)c(=O)n3C)CC1,i,-7.8*,i,i,i
Cc1ccc(N=C2NC(=O)/C(=C/c3cn(C)c4ccccc34)S2)cc1C,i,.,i,.,-4.8*
O=C(/C=C/c1ccco1)NC(=S)Nc1nc(-c2ccc3ccccc3c2)cs1,i,i,i,i,-6.6*
C(=C\n1nnc2ccccc21)/c1ccccn1,i,i,i,i,i
CCCNC(=O)c1ccc2c(c1)nc(C)n2-c1cccc(Cl)c1,i,-7.5*,i,i,i
O=C(O)CCCN1C(=O)/C(=C/c2ccncc2)SC1=S,i,i,i,i,i
N#Cc1ccsc1NC(=O)c1cccc([N+](=O)[O-])c1,i,i,i,i,i
COc1cc(NC(=O)Cn2cnc(S(=O)(=O)N3CCC(C)CC3)c2)cc(OC)c1OC,i,i,i,i,i
CCOC(=O)C1=C(c2ccccc2)NC(=O)NC1c1cc(Cl)c(O)c(OC)c1 (stereo not drawn),i,i,i,i,i
Cc1ccc(C(=O)NCCC(=O)Nc2ccccc2C)cc1,i,i,i,i,i
CN1CCN(C(=O)CSc2nc(-c3cccs3)ccc2C#N)CC1,46*,i,i,i,i
CCN(CC)CCC/C(=N\O)C(O)(c1ccccc1)c1ccccc1,i,-10*,i,i,i
CCC(=O)Nc1nnc(SCC(=O)NCCc2ccc(OC)c(OC)c2)s1,i,i,i,i,i
CC1(c2ccc(OC(F)F)cc2)NC(=O)N(CC(=O)Nc2cccc(F)c2)C1=O (stereo not drawn),i,i,i,i,-6.2*
CCOC(=O)COc1nc(-c2ccco2)cc(-c2ccco2)c1C#N,i,-7.2*,i,i,i
